# High-throughput results: PubChem, several laboratories
# Most compounds without a hit are left out; they make up all but 5.2% or so of the library.
# HCV core dimer: blocks dimerization of HCV core protein; actives 0.33% (n = 300,000); inhibition, % at 5 µM; TR-FRET GST/Flag-core106 dimerization, 1536-well;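 active = inhibition above the mean of all tested compounds plus 3 SD, set per screening campaign, cut at about 45% in these data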
#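 Material: Tagged HCV core106 pair (GST and Flag) | Amount: GST-core106 13.5 nM, Flag-core106 17 nM | Medium: KF-containing HEPES buffer, pH 7.45, DTT, CHAPS, BSA | Reagent: Eu donor and XL665 acceptor anti-tag antibodies | Schedule: 4 h at 22.5 °C | Technique: Time-resolved FRET, ex 340 nm, em 617 and 671 nm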
# NS3 helicase inh: blocks Hepatitis C virus NS3 helicase unwinding. NS3 helicase DNA unwinding, Cy5 molecular beacon fluorescence. inhibition, % at 10.9 µM. actives 0.56% (n = 290,000). AID 1800;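 active = inhibition above the mean of all tested compounds plus 3 SD, set per campaign, cut at about 35% in these data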
#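 System: NS3 helicase fragment of HCV / Schedule: 1 h at 25 °C / Control set: DMSO alone as 0% and 110 µM thioflavine S as 100% / Reagent: Cy5/quencher beacon DNA duplex and ATP to start / Technique: Cy5 fluorescence / Replication: singlicate / Evaluation: % inhibition of end-to-start signal ratio versus controls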
# ZTA counter: ZTA (EBV) inhibition in EBNA-1 counter-screen; actives 0.15% (n = 320,000); ZTA-DNA binding, fluorescence polarization; inhibition, % at 11 µM; AID 2234; P03206; in the data active = inhibition above about 33%
# Target sequence (P03206 whole entry, looked up): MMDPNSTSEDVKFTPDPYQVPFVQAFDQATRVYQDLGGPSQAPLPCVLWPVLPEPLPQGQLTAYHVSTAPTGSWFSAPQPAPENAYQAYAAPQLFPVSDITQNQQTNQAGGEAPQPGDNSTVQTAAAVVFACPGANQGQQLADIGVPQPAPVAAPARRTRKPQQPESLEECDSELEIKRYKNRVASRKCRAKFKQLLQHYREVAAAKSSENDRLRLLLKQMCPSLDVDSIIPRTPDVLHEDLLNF
# ALR inh: human ALR oxidase inhibition via reduced H2O2; P55789; purified ALR, DTT oxidation, H2O2 HRP-luminol luminescence; inhibition, % (concentration not given with the values); actives 3.8% (n = 290,000);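 active = mean replicate inhibition above about 79%, with every replicate also reaching it, limit read from the data; inconclusive = only one of the two criteria met; inactive = mean below limit and not every replicate reaching it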
# Target sequence (P55789 whole entry, looked up): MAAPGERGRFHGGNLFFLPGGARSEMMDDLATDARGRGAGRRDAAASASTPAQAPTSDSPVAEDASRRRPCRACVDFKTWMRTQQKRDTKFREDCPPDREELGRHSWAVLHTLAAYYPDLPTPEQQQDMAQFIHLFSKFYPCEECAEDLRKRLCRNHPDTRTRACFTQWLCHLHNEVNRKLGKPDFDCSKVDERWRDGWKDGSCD
# PfM18AAP inh: PfM18AAP enzyme inhibition | actives 1.2% (n = 290,000) | inhibition, % at 7.35 µM | recombinant PfM18AAP, H-Glu-NHMec fluorogenic cleavage | AID 1822;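 active = inhibition above the campaign mean inhibition over all tested compounds plus 3 SD, cut at about 28% in these data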
# EBNA-1 inhibitor: blocks EBNA-1 binding to DNA; EBNA-1 DNA binding, fluorescence polarization; inhibition, % at 14.8 µM; actives 0.34% (n = 300,000); AID 1950; in the data active = inhibition above about 28%
# Numbers stand for hits; n = inactive; u = inconclusive; x = no result shown.
SMILES,HCV core dimer,NS3 helicase inh,ZTA counter,ALR inh,PfM18AAP inh,EBNA-1 inhibitor
COc1ccccc1N(C)S(=O)(=O)c1ccc(C(=O)Nc2ccncc2)cc1,n,x,n,n,x,n
NNc1nc(-c2ccccc2)c2cc(Cl)ccc2n1,n,n,n,n,n,n
COc1ccc(NC2CCCN(C(=O)CSc3ccccc3)C2)cc1 (stereo not given),n,n,n,99,n,n
CCOC(=O)c1ccc(NC(=O)CSc2nc3c(c(=O)n2CC)SC(C)C3)cc1 (stereo not given),n,n,n,99,n,n
CSc1nc(-c2ccc(Cl)cc2Cl)[nH]c(=O)c1C#N,n,n,n,96.4,n,n
Cc1oc(-c2ccc(Cl)cc2)nc1CS(=O)CC(=O)NC1CCCCC1 (stereo not given),n,n,n,97,n,n
O=C(CNC(=O)c1cccnc1)N/N=C/c1ccc(O)cc1O,n,n,n,78,n,n
Cc1ccc(C2=NN(S(=O)(=O)c3ccccc3)C(c3ccco3)C2)cc1 (stereo not given),x,x,n,x,x,x
CCc1nnc(NC(=O)CSc2nc3[nH]c(=O)cc(O)c3s2)s1,x,x,n,99,x,x
COc1cc(/C=N\NC(=O)CNC(=O)C2COc3ccccc3O2)ccc1O (stereo not given),n,n,n,98,n,n
CCCc1nnc(SCC(=O)Nc2nccs2)o1,n,n,n,n,n,n
CNC(=S)N(Cc1ccc2c(c1)OCO2)C1CC(=O)N(c2ccccc2)C1=O (stereo not given),n,n,n,n,n,n
O=C(NCc1cccnc1)C1CC(c2ccccc2O)=NO1 (stereo not given),n,n,n,n,n,n
c1ccc2c3c([nH]c2c1)C(C1CCCCC1)N(Cc1ncc[nH]1)CC3 (stereo not given),n,n,n,98,n,n
Cc1cccc(C(C)C)c1NC(=O)COC(=O)CCN1C(=O)C2CC=CCC2C1=O (stereo not given),n,n,n,n,n,n
Cc1cc(=O)[nH]c(N/N=C/c2ccccc2Cl)n1,n,n,n,n,n,n
COC(=O)C(Cc1ccccc1)NC(=O)c1cc(=O)[nH]c2ccccc12 (stereo not given),n,n,n,n,n,n
CCC(C)(C)NC(=O)C(c1ccc(OC)cc1)N(C(=O)CCC(=O)Nc1cc(C)on1)c1ccccc1F (stereo not given),n,n,n,x,n,n
COc1ccc(/C=N/Nc2nnc(C)n2N)cc1OC,n,n,n,n,n,n
O=S(=O)(Nc1c(S(=O)(=O)c2ccccc2)c2nc3ccccc3nc2n1C1CCCCC1)c1ccccc1,n,n,n,n,n,n
CC(=O)NC1C(=O)N=C(SCC(=O)Nc2ccc(C(F)(F)F)cc2Cl)NC1=O (stereo not given),n,n,n,98,n,n
O=C(CSc1nncs1)Nc1ccc(N2CCCCC2)cc1,x,x,n,98,x,x
Cn1c2ccccc2c2cc(/C=N/NC(=O)c3cc(O)cc(O)c3)ccc21,n,n,n,n,n,n
O=C(Nc1ccccc1N1CCCC1)c1cc(S(=O)(=O)N2CCOCC2)ccc1Cl,n,x,n,n,x,n
COc1ccc(/C(C)=N/NC(=O)c2nc(C)cc(C)n2)cc1,n,n,n,n,n,n
SMILES,HCV core dimer,NS3 helicase inh,ZTA counter,ALR inh,PfM18AAP inh,EBNA-1 inhibitor
C[C@@H]1CCCCCCCCC(=O)OCCN1C(=O)OC(C)(C)C,x,x,n,n,x,x
CC(=O)NC(c1ccco1)c1cc(Cl)c2ccccc2c1O (stereo not given),x,x,n,88,x,x
O=C(Nc1ccccc1N1CCCC1)C1CCN(C(=O)c2ccc(F)cc2)CC1,n,x,n,98,x,n
Nc1nc(=S)c2ncn(C3CCCC3)c2[nH]1,x,n,x,n,36,x
Cn1ccnc1SC(=O)N1c2ccccc2Sc2ccccc21,n,n,n,99,n,n
COc1cc(Sc2ccc(C)cc2)c(OC)cc1N,n,n,n,98,n,n
Cc1ccnc(NS(=O)(=O)c2ccc(NC(=O)c3ccc(S(=O)(=O)N4CCCC4)cc3)cc2)n1,n,n,n,n,n,n
